A selection: hits, their analogues and other compounds. The true share with any hit is near 1.8%.
MBD2 inh: inhibitors of MBD2 binding to methylated DNA, primary screen, biochemical, TR-FRET, DNA-binding domain, human; Methyl-CpG-binding domain protein 2 (Homo sapiens), Q9UBB5; MBD2 binding to methylated oligonucleotide; inhibition, % at 4.4 µM; actives 0.31% (n = 370,000); in the data active = inhibition above about 13%
Casp6 inh: human caspase-6 inhibitors, primary screen, biochemical, VEID-R110 fluorescence, single point, set 2; P55212; purified caspase-6, Z-VEID-R110 cleavage fluorescence; inhibition, % at 12.5 µM; actives 0.53% (n = 350,000); AID 686996, 2013;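 active = mean inhibition across replicates at least about 35%, with every replicate also reaching that limit, limit read from the data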
Target sequence (P55212 24-179 limits assumed): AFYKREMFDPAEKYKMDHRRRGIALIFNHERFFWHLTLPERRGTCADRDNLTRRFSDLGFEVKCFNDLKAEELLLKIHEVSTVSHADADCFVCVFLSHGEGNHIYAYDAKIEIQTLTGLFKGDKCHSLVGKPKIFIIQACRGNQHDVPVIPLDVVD
Target sequence (P55212 194-293 limits assumed): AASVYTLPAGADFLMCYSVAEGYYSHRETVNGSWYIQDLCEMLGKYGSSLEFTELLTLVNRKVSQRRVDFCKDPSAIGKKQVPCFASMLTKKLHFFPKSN
LEDGF integ inh: blockers of LEDGF/p75-dependent integrase strand transfer – biochemical, TR-FRET, high throughput, primary screen. inhibition, % at 3.7 µM. actives 0.64% (n = 370,000). TR-FRET IN-LEDGF/p75 DNA integration, Eu/Cy5. HIV-1 integrase (with human LEDGF/p75);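 active = inhibition above the screen-wide mean plus 3 SD, cut at about 13% in these data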;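 note: signal is the Cy5 over europium emission ratio at 671 and 618 nm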
UHRF1 MBD2 ctr: UHRF1 methylated DNA binding inhibitors, primary screen, counter-screen for MBD2 inhibitor project, biochemical, TR-FRET, human UHRF1, single concentration; UHRF1 binding to methylated oligo; actives 0.75% (n = 370,000); inhibition, % at 4.4 µM; AID 687016, 2013; in the data active = inhibition above about 21%;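 note: UHRF1 SRA domain binding a hemimethylated CpG hairpin DNA probe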
NSD2 inh: NSD2 histone methyltransferase inhibitors, primary screen, biochemical, AlphaScreen, single concentration, set 2; NSD2 peptide methylation, 120 min; Histone-lysine N-methyltransferase NSD2 (Homo sapiens), O96028; AID 743445, 2014; inhibition, % at 12.5 µM; actives 0.54% (n = 310,000); in the data active = inhibition above about 50%
TDP2 inh: human TDP2 enzyme inhibitors, primary screen, biochemical, epi absorbance, recombinant enzyme. Tyrosyl-DNA phosphodiesterase 2 (Homo sapiens), O95551. inhibition, % at 12.8 µM. AID 720702, 2013. actives 0.34% (n = 370,000). T5PNP hydrolysis, p-nitrophenol absorbance 415 nm;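 active = inhibition above the mean of all tested compounds plus 3 SD, set per campaign, cut at about 25% in these data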
Target sequence (O95551 whole entry, looked up): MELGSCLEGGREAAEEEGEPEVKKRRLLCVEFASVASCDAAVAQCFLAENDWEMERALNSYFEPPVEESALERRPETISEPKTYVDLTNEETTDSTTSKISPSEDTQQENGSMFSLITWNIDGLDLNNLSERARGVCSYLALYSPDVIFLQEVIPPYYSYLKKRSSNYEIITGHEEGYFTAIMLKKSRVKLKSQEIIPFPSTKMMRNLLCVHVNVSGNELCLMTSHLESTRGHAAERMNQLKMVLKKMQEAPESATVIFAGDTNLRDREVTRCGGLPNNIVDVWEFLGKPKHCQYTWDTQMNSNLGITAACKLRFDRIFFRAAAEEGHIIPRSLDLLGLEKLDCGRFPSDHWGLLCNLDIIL
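test system = human TDP2 enzyme | input = TDP2 enzyme at 120 nM final | medium = 50 mM Tris-HCl pH 7.5 with Mg2+, KCl, DTT, BSA | also added = T5PNP substrate, 5 mM | times = 2 h at 37 °C | technique = epi absorbance | benchmarks = high control without enzyme, low control DMSO plus TDP2 | replication = each compound tested once, singlicate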
Hits are given with their value; . = inactive; / = not tested or not shown.

SMILES | MBD2 inh | Casp6 inh | LEDGF integ inh | UHRF1 MBD2 ctr | NSD2 inh | TDP2 inh
O=S(=O)(NCc1ccc2c(c1)OCO2)c1ccc2c(c1)oc1ccccc12 | . | . | . | 29 | . | .
COc1ccc(CCNC(=O)CSc2nc(O)cc(=O)[nH]2)cc1OC | . | . | . | . | . | .
CC(=O)Nc1ccc(NC(=O)COC(=O)c2n[nH]c3ccccc23)cc1 | . | . | . | 32 | . | .
COc1ccc(-c2cc3ccc(OCC(C)=O)cc3oc2=O)cc1OC | . | . | . | . | . | .
C[C@@H]1CCCCO[C@H](CN(C)C(=O)NC2CCCCC2)[C@H](C)CN([C@@H](C)CO)C(=O)c2cc(NC(=O)CCC(F)(F)F)ccc2O1 | / | . | / | / | / | /
S=C(c1ccc(-c2ccc(Br)cc2)o1)N1CCCCC1 | . | 54.1 | . | . | . | .
O=C(NC(=O)c1csnn1)Nc1ccccc1Cl | . | 61.2 | . | . | . | .
O=C(NCc1ccccc1Cl)c1ccc2nc[nH]c2c1 | . | 39 | . | . | . | .
O=C(COC(=O)c1ccc([N+](=O)[O-])s1)NC(=O)NCc1ccccc1 | . | 43.7 | . | . | . | .
CCOC(=O)N1CCC(N2C(=O)c3ccccc3C2Nc2ccc3c(c2)OCCO3)CC1 (centres undefined) | . | . | . | . | / | .
C[C@@H]1CN([C@@H](C)CO)S(=O)(=O)c2ccc(C#CC3(O)CCCC3)cc2O[C@@H]1CN(C)C(=O)Nc1ccccc1 | / | . | / | / | / | /
CCOC(=O)CN1C(=O)S/C(=C\c2ccc(-c3cccc(C(=O)O)c3C)o2)C1=O | . | . | . | . | . | .
O=C(C[C@@H]1CC[C@@H]2[C@H](COC[C@@H](O)CN2Cc2ccc(Oc3ccccc3)cc2)O1)N1CCCCC1 | / | . | / | / | / | /
Cc1ccc(CS/C(Nc2ccccc2C)=C(\C#N)C(=O)NCc2ccco2)c(C)c1 | . | / | . | . | . | .
Cn1nc(CC(=O)Nc2ncc(Br)s2)c2ccccc2c1=O | . | / | . | 21.6 | . | .
CCCCNc1nc(Cl)nc(Nc2ccc(C)cc2)n1 | . | . | . | 21.3 | . | .
Cc1ccc(NC(=O)CN2C(=O)N/C(=C/c3cc(C)n(-c4ccc(C(=O)O)cc4)c3C)C2=O)cc1 | . | 54 | . | . | . | .
O=S(=O)(O)c1cc(O)c2ccc(Nc3ccccc3)cc2c1 | 36 | 95 | 32 | 64 | 105 | .
COC(=O)CCc1c(C)c(C(=O)c2cc(F)c(F)c(F)c2F)c2ccccn12 | . | 62 | . | . | . | .
COc1cc(/C=N/NC(=O)CC2C(=O)NN=C2C)ccc1O (centres undefined) | . | . | 74 | . | . | .
COc1ccc(OC)c(CCNC(=O)C2CCN(c3ncnc4c3nc3n4CCCCC3)CC2)c1 | . | . | . | 26 | / | .
O=C(C[C@@H]1CC[C@@H](NC(=O)CC2CC2)[C@@H](CO)O1)NCc1ccc(Cl)cc1 | / | . | / | / | / | /
CCCN1C[C@H](C)[C@H](OC)CN(C)C(=O)c2ccc(NC(=O)C3CCOCC3)cc2OC[C@H]1C | / | . | / | / | / | /
O=C(O)c1c2c(nc3ccc(Cl)cc13)CCC2 | . | 49.8 | . | . | . | .
COC(=O)CC1=NN(c2ccccc2)C(=O)/C1=C\c1ccc(OC)cc1 | . | / | . | . | . | .
SMILES | MBD2 inh | Casp6 inh | LEDGF integ inh | UHRF1 MBD2 ctr | NSD2 inh | TDP2 inh
O=c1oc2ccccc2c(NCCO)c1[N+](=O)[O-] | . | . | . | 41 | . | .
CC(C)N=C(Nc1ccccc1)c1cccnc1 | . | / | . | . | . | .
Cc1cc(NS(=O)(=O)c2ccc(NC(=O)COc3ccccc3[N+](=O)[O-])cc2)no1 | . | 74 | . | . | . | .
O=C(C[C@@H]1CC[C@H](NC(=O)C2CCOCC2)[C@H](CO)O1)NCC1CC1 | / | . | / | / | / | /
Cc1ccc(C(=O)OCC(=O)NCCNC(=O)COC(=O)c2ccc(C)s2)s1 | . | . | . | 30 | . | .
COc1ccccc1S(=O)(=O)N[C@H]1CC[C@@H](CC(=O)N2CCOCC2)O[C@H]1CO | / | . | / | / | / | /
CC(=O)Nc1cc(-c2ccc(N3CCN(C)CC3)cc2)cn2c(-c3ccc(S(C)(=O)=O)cc3)cnc12 | . | . | . | 25 | . | .
CC(C)(Oc1ccc(Cl)cc1)C(=O)Nc1ncccn1 | . | / | . | 21.6 | . | .
CCCNC(=O)N1C[C@@H](C)[C@H](OC)CN(C)C(=O)c2cc(NS(C)(=O)=O)ccc2OC[C@@H]1C | / | . | / | / | / | /
O=C(CN1C(=O)S/C(=C\C=C\c2ccccc2)C1=O)Nc1ccc(C(=O)O)cc1 | . | 44.0 | . | . | . | .
Cc1ccc(CN(C)C(=O)COC(=O)CSc2ccc([N+](=O)[O-])cc2)cc1 | . | . | . | . | . | .
C=C(C)C(=O)Nc1ccc2c(c1)OCCOCCOCCO2 | . | 53 | . | . | / | .
O=C(C[C@H]1CC[C@@H](NC(=O)C2CC2)[C@@H](CO)O1)NCc1ccncc1 | / | . | / | / | / | /
COc1cc(/C=C2/SC(=S)N(CC(=O)O)C2=O)ccc1OC(=O)c1cccs1 | . | . | . | . | . | .
Cc1ccc(NC(=O)CN2C(=O)S/C(=C\c3cc(Cl)c(OCC(=O)O)c(Cl)c3)C2=O)cc1 | . | 39 | . | . | . | .
Cc1ccc(CN2C(=O)CCSc3ccc(Cl)cc32)cc1 | . | / | . | . | . | .
CCCCc1nc(SCC(=O)Nc2nnc(CCCC)s2)n[nH]1 | . | . | . | . | . | .
O=C1c2ccccc2C(=O)C1(CO)c1ccccc1 | . | 38 | . | . | . | .
O=C(N/N=C1\CCCc2ccccc21)c1ccccc1Cl | . | . | . | . | . | .
CC1CCN(C(=S)c2cn(Cc3cccc(F)c3)c3ccccc23)CC1 | . | . | . | 29 | . | .
Cc1ccc(S(=O)(=O)/C(C#N)=C/c2c(N3CCC(C(N)=O)CC3)nc3c(C)cccn3c2=O)cc1 | . | / | . | 22 | . | .
O=C(C[C@H]1C=C[C@H](NS(=O)(=O)c2ccccc2)[C@H](CO)O1)N1CCN(c2ccccc2)CC1 | / | . | / | / | / | /
C[C@@H]1CCCCO[C@H](CN(C)C(=O)NC2CCCCC2)[C@@H](C)CN([C@H](C)CO)C(=O)c2cc(NC(=O)Nc3cccc4ccccc34)ccc2O1 | / | . | / | / | / | /
Cc1ccc(CN2CCC[C@]3(N[C@H](c4ccc(C)cc4)[C@@H]4C(=O)N(Cc5ccccc5)C(=O)[C@@H]43)C2=O)cc1 | . | . | . | 22 | / | .
CC1CN(C(=O)c2ccccc2Oc2ccccc2)CC(C)O1 (centres undefined) | . | . | . | 32.9 | . | .
